ChEMBL document CHEMBL3994613, “Diaryltriazenes as antibacterial agents against methicillin resistant Staphylococcus aureus (MRSA) and Mycobacterium smegmatis” (Eur J Med Chem, 2017)
≈ marks a conversion by molar mass, not a printed value.

Experiments:
Staphylococcus aureus [1] = assay: Antibacterial activity against methicillin-resistant Staphylococcus aureus 1653 after 18 to 20 hrs by broth microdilution method; format: functional
Method in brief: (§1)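 EUCAST broth microdilution in LB broth. Inoculum from 20–24 h colonies on 5% sheep blood BHI agar, final 3×10^4 CFU/mL, 18–20 h aerobic at 37 °C, plate reader, at least duplicate.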

Escherichia coli [2] = assay: Antibacterial activity against N43 CGSC 5583 knock out Escherichia coli after 18 to 20 hrs by microdilution method; format: functional
Method in brief: (§2)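 Broth microdilution per EUCAST in LB broth. Inoculum from 20–24 h colonies by CLSI direct colony suspension (LB agar for E. coli), final 2×10^4 CFU/mL. Read after 18–20 h aerobic incubation at 37 °C on plate reader, at least one duplicate.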

Escherichia coli [3] = assay: Antibacterial activity against Escherichia coli D22 after 18 to 20 hrs by microdilution method; format: functional; method in brief: as §2
Escherichia coli [4] = assay: Bactericidal activity against Escherichia coli D22 after 18 to 20 hrs by microdilution method; format: functional
Staphylococcus aureus [5] = assay: Antibacterial activity against methicillin-resistant Staphylococcus aureus USA300 after 18 to 20 hrs by microdilution method; format: functional
Method in brief: (§3)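 EUCAST broth microdilution in LB broth. Inoculum prepared by direct colony suspension from 20–24 h LB agar (E. coli DH10β) or 5% sheep blood BHI agar (MRSA USA300) growth. Final inoculum 2×10^4 CFU/mL, 18–20 h aerobic at 37 °C, growth read on a plate reader, at least duplicate.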

Streptococcus pneumoniae [6] = assay: Bactericidal activity against Streptococcus pneumoniae R6 after 18 to 20 hrs by broth microdilution method; format: functional
Pseudomonas aeruginosa [7] = assay: Antibacterial activity against Pseudomonas aeruginosa ATCC 27853 after 18 to 20 hrs by broth microdilution method; format: functional
Method in brief: (§4)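 EUCAST broth microdilution in LB broth. Inoculum from 20–24 h LB agar colonies (CLSI direct colony suspension), final 3×10^4 CFU/mL. Aerobic incubation 18–20 h at 37 °C, plate-reader read-out, at least one duplicate.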

Pseudomonas aeruginosa [8] = assay: Antibacterial activity against Pseudomonas aeruginosa PA0001 after 18 to 20 hrs by broth microdilution method; format: functional; method in brief: as §4
[9] = test system: Mycolicibacterium smegmatis; assay: Antimycobacterial activity against Mycobacterium smegmatis MC2 155 after 94 to 98 hrs by microdilution method; format: functional; conditions: str. MC2 155
Method in brief: (§5)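 Microdilution in TSB broth. Inoculum from colonies grown 96 h on TSA, final 1×10^5 CFU/mL, aerobic 94–98 h at 37 °C, growth read on a plate reader, at least duplicate.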

Staphylococcus aureus [10] = assay: Induction of membrane integrity impairment in Staphylococcus aureus USA300 assessed as cells with intact membrane at 8 ug/ml measured after 30 mins by Baclight assay relative to control; format: functional
Method in brief: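 LIVE/DEAD BacLight fluorescence assay. Live cells in 0.85% NaCl at OD600 0.2 were exposed to compound in DMSO for 30 min at 37 °C. Dye was then added and incubated 15 min in the dark at room temperature. Fluorescence read at ex 485 nm, em 530/630 nm. Intact membrane % came from a live/dead (isopropanol-killed) standard curve, at least triplicate, mean±SD.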

[11] = test system: Mycolicibacterium smegmatis; assay: Bactericidal activity against Mycobacterium smegmatis MC2 155 after 96 hrs by microdilution method; format: functional; conditions: str. MC2 155, 96 h; method in brief: as §5
[12] = Stability of the compound in water; format: physicochemical; conditions: buffer
[13] = Stability of the compound in solid state; format: physicochemical
Staphylococcus aureus [14] = assay: Bactericidal activity against methicillin-resistant Staphylococcus aureus 1653 after 18 to 20 hrs by broth microdilution method; format: functional; method in brief: as §1
[15] = Solubility of the compound in water; format: physicochemical; conditions: buffer
Bacillus subtilis [16] = assay: Antibacterial activity against Bacillus subtilis ATCC 6051 after 18 to 20 hrs by broth microdilution method; format: functional; method in brief: as §2
Escherichia coli [17] = assay: Bactericidal activity against Escherichia coli DH10beta harboring pHuLUC3 after 18 to 20 hrs by microdilution method; format: functional; method in brief: as §3
Bacillus subtilis [18] = assay: Bactericidal activity against Bacillus subtilis ATCC 6051 after 18 to 20 hrs by broth microdilution method; format: functional
Saccharomyces cerevisiae = assay: Antibacterial activity against Saccharomyces cerevisiae after 18 to 20 hrs by microdilution method
Method in brief: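 Microdilution in YEP broth against wild-type yeast grown on YEP agar. Final inoculum 1×10^5 CFU/mL. Read after 18–20 h aerobic incubation at 30 °C on plate reader, at least one duplicate.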

Klebsiella pneumoniae [19] = assay: Antibacterial activity against Klebsiella pneumoniae ATCC 700603 after 18 to 20 hrs by broth microdilution method; format: functional
Method in brief: (§6)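 Broth microdilution per EUCAST in TSB broth. Inoculum prepared by CLSI direct colony suspension from 20–24 h TSA colonies, final 3×10^4 CFU/mL. Aerobic incubation for 18–20 h at 37 °C, growth read on plate reader, at least one duplicate.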

Acinetobacter baumannii [20] = assay: Antibacterial activity against Acinetobacter baumannii ATCC BAA-1605 after 18 to 20 hrs by broth microdilution method; format: functional; method in brief: as §6
Acinetobacter baumannii [21] = assay: Antibacterial activity against Acinetobacter baumannii ATCC 19606 after 18 to 20 hrs by broth microdilution method; format: functional; conditions: ATCC 19606 = CIP 70.34 = JCM 6841; method in brief: as §6
Streptococcus pneumoniae [22] = assay: Antibacterial activity against Streptococcus pneumoniae R6 after 18 to 20 hrs by broth microdilution method; format: functional
Method in brief: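 Broth microdilution per EUCAST in BHI broth. Inoculum from colonies on BHI agar with 5% sheep blood, final 5×10^4 CFU/mL. Read after 18–20 h anaerobic incubation at 37 °C.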

Staphylococcus aureus [23] = assay: Bactericidal activity against methicillin-resistant Staphylococcus aureus USA300 after 18 to 20 hrs by microdilution method; format: functional; method in brief: as §3
Enterococcus faecalis [24] = assay: Antibacterial activity against vancomycin resistant Enterococcus faecalis 501 after 18 to 20 hrs by broth microdilution method; format: functional
Method in brief: (§7)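 EUCAST microdilution in BHI broth. Inoculum from 20–24 h colonies on 5% sheep blood BHI agar, final 3×10^4 CFU/mL, 18–20 h aerobic at 37 °C, plate reader, at least duplicate.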

Enterococcus faecalis [25] = assay: Bactericidal activity against vancomycin resistant Enterococcus faecalis 501 after 18 to 20 hrs by broth microdilution method; format: functional; method in brief: as §7
[26] = Stability of the compound in organic solvent; format: physicochemical
Escherichia coli [27] = assay: Antibacterial activity against Escherichia coli DH10beta harboring pHuLUC3 after 18 to 20 hrs by microdilution method; format: functional; method in brief: as §3
Klebsiella pneumoniae [28] = assay: Antibacterial activity against Klebsiella pneumoniae ATCC 13882 after 18 to 20 hrs by broth microdilution method; format: functional; method in brief: as §6
[29] = Stability in PBS buffer at pH 7.4 NMR method; format: physicochemical
[30] = Stability in PBS buffer at pH 7.4 by TLC method; format: physicochemical
[31] = Stability in pH 7.4 DMSOd6/PBS buffer assessed as glutathione reactivity incubated for 24 hrs by 1H NMR spectroscopic method; format: physicochemical; conditions: pH 7.4, 24 h
Method in brief: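 Equimolar reduced glutathione and compound were incubated at room temperature in DMSO-d6/phosphate buffer pH 7.4 (1:1, v/v). The mixture was monitored by NMR.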

Which MIC (Staphylococcus aureus [1]) does the source give for `O=C(CCl)N(/N=N/c1ccc([N+](=O)[O-])cc1C(F)(F)F)c1ccc([N+](=O)[O-])cc1C(F)(F)F` here?
Its MIC is 0.03 µg/mL (≈ 0.06 µM).

What about the MIC (Escherichia coli [2]) of the same compound?
Its MIC is > 128 µg/mL.

And the MIC (Escherichia coli [3])?
The MIC was 0.5 µg/mL (≈ 1 µM).

What about the MBC (Escherichia coli [4]) of the same compound?
Its MBC is 16 µg/mL (≈ 32 µM).

What about the MIC (Staphylococcus aureus [5]) of the same compound?
Its MIC is 2 µg/mL (≈ 4 µM).

What about the MBC (Streptococcus pneumoniae [6]) of the same compound?
Its MBC is 0.125 µg/mL (≈ 0.25 µM).

What about the MIC (Pseudomonas aeruginosa [7]) of the same compound?
The MIC was > 128 µg/mL.

And the MIC (Pseudomonas aeruginosa [8])?
The MIC was > 128 µg/mL.

What about the MIC [9] of the same compound?
The MIC was 32 µg/mL (≈ 64 µM).

And the Activity (Staphylococcus aureus [10])?
The Activity was 100%.

What about the MBC [11] of the same compound?
Its MBC is > 128 µg/mL.

What about the Stability [12] of the same compound?
The Stability was “Stable”.

What about the Stability [13] of the same compound?
Its Stability is “Stable”.

And the MBC (Staphylococcus aureus [14])?
The MBC was 0.5 µg/mL (≈ 1 µM).

What about the solubility [15] of the same compound?
The solubility was “Soluble”.

What about the MIC (Bacillus subtilis [16]) of the same compound?
The MIC was 0.0312 µg/mL (≈ 0.0625 µM).

And the MBC (Escherichia coli [17])?
Its MBC is > 128 µg/mL.

And the MBC (Bacillus subtilis [18])?
The MBC was 4 µg/mL (≈ 8 µM).

And the MIC (Saccharomyces cerevisiae)?
The MIC was > 128 µg/mL.

And the MIC (Klebsiella pneumoniae [19])?
The MIC was > 128 µg/mL.

What about the MIC (Acinetobacter baumannii [20]) of the same compound?
The MIC was > 128 µg/mL.

What about the MIC (Acinetobacter baumannii [21]) of the same compound?
Its MIC is > 128 µg/mL.

And the MIC (Streptococcus pneumoniae [22])?
The MIC was 0.0312 µg/mL (≈ 0.0625 µM).

What about the MBC (Staphylococcus aureus [23]) of the same compound?
Its MBC is 2 µg/mL (≈ 4 µM).

And the MIC (Enterococcus faecalis [24])?
Its MIC is 1 µg/mL (≈ 2 µM).

What about the MBC (Enterococcus faecalis [25]) of the same compound?
The MBC was > 128 µg/mL.

And the Stability [26]?
The Stability was “Stable”.

What about the MIC (Escherichia coli [27]) of the same compound?
The MIC was 128 µg/mL (≈ 256 µM).

What about the MIC (Klebsiella pneumoniae [28]) of the same compound?
Its MIC is > 128 µg/mL.

Which results are given for `O=[N+]([O-])c1ccc(/N=N/Nc2ccc([N+](=O)[O-])cc2C(F)(F)F)c(C(F)(F)F)c1`?
Stability [29]: Stable; Stability [30]: Stable

Which Stability [29] does the source give for `O=[N+]([O-])c1ccc(/N=N/[N-]c2ccc([N+](=O)[O-])cc2C(F)(F)F)c(C(F)(F)F)c1.[K+]` here?
Its Stability is “Stable”.

And the Stability [30]?
The Stability was “Stable”.

And the Stability [31]?
Its Stability is “Stable”.

And the Stability [12]?
The Stability was “Stable”.

And the Stability [13]?
Its Stability is “Stable”.

What about the solubility [15] of the same compound?
The solubility was “Soluble”.

And the Stability [26]?
Its Stability is “Stable”.
